Key:
[1] = Acid dissociation constant of the tertiary ammonium group; type: ADME; details: read-out: pKa2
Outline: (§1)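 Glass-electrode potentiometric titration under nitrogen at 25 °C in 0.15 M NaCl background electrolyte. Data were fitted to give two pKa values per aminoquinoline. Reported values are the average of three independent measurements, with error given as 1 SD.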

Plasmodium falciparum = test: In vitro antiplasmodial activity against chloroquine-sensitive Plasmodium falciparum D10; type: functional, organism-based
[2] = Association constant of hematin-aminoquinoline complex formation reported by spectrophotometric titration in aqueous dimethyl sulfoxide(DMSO) at pH 7.5; type: ADME; details: buffer
Outline: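 Spectrophotometric titration of monomeric hematin with aminoquinoline, fitted to 1:1 complex formation. Run at 25 °C, pH 7.5, in 40% aqueous DMSO with 20 mM HEPES. Reported as log K, the average of three independent measurements ± 1 SEM.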

[3] = Normalised IC50 was measured; type: functional
Outline: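 Normalized IC50 is the D10 P. falciparum IC50 multiplied by α. α is the compound's calculated vacuolar accumulation ratio divided by chloroquine's, both from measured pKa values, assuming vacuolar pH 5.5 and external pH 7.4.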

[4] = Acid dissociation constant of the quinolinium cation; type: ADME; details: read-out: pKa1; outline: as §1

| Structure (SMILES) | pKa [1] | IC50 (Plasmodium falciparum) [nM] | Log K [2] | pKa [4] | IC50 [3] [nM] |
| --- | --- | --- | --- | --- | --- |
| CCN(CC)CCNc1ccnc2cc(N)ccc12 | 10 | > 5000 | 4.35 | 8.36 | > 4830 |
| CCN(CC)CCNc1ccnc2cc(OC)ccc12 | 9.5 | 448 | 4.83 | 8.09 | 399 |
| CCN(CC)CCNc1ccnc2cc(C(F)(F)F)ccc12 | 7.65 | 99 | 4.67 | 7.5 | 48 |
| CCN(CC)CCNc1ccnc2cc([N+](=O)[O-])ccc12 | 8.8 | 325 | 4.65 | 6.28 | 28 |
| CCN(CC)CCNc1ccnc2cc(Br)ccc12 | 7.97 | 36 | 4.99 | 7.93 | 28 |
| CCN(CC)CCNc1ccnc2cc(Cl)ccc12 | 8.83 | 37 | 5.81 | 7.56 | 23 |

More lines, main results first:

| pKa [1] | IC50 (Plasmodium falciparum) [nM] | Log K [2] | pKa [4] | Structure (SMILES) | IC50 [3] [nM] |
| --- | --- | --- | --- | --- | --- |
| 9.24 | 138 | 4.6 | 7.62 | CCN(CC)CCNc1ccnc2cc(F)ccc12 | 92 |
| 9.42 | 1060 | 4.75 | 7.96 | CCN(CC)CCNc1ccnc2ccccc12 | 892 |
| 9.51 | 82 | 4.86 | 8.12 | CCN(CC)CCNc1ccnc2cc(C)ccc12 | 74 |
| 8.95 | 3070 | 4.48 | 6.82 | CCN(CC)CCNc1ccnc2cc(O)ccc12 | 700 |
| 7.79 | 35 | 5.02 | 7.48 | CCN(CC)CCNc1ccnc2cc(I)ccc12 | 17 |
